# Sampled rows, rich in hits. Any-hit rate of the full collection: about 5.4%.
# SKKanGAS inh – inhibitors of SKKanGAS S. pyogenes growth in kanamycin (SK-promoter or general growth effect). BacTiter-Glo, 6 h. inhibition, % at 7.5 µM. actives 1.3% (n = 300,000). AID 1662;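 active = mean replicate score, as percent of positive control median, at least 50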;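 also: strain carries kanamycin resistance gene driven by streptokinase promoter and grows in 40 µg/ml kanamycin; loss of luminescence reflects streptokinase promoter inhibition or plain growth inhibition; 0% = median of DMSO wells and 100% = positive control at its reference dose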
# CSC inhib – blocks cancer stem cells | cancer stem cell-like cells viability, luminescence | inhibition, % at 7.5 µM | actives 1.1% (n = 300,000) | AID 2717; in the data active = inhibition above about 75%; tested in HMLE shEcad cells
# Mdm2 MdmX PPI – inhibitors of human Mdm2/MdmX interaction; O15151+Q00987; actives 3% (n = 330,000); inhibition, % at 8 µM; SaOS-2 split-luciferase Mdm2/MdmX complementation, luminescence;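 active = inhibition of at least 50% at 8 µM in the primary screen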
# Target sequence (O15151 whole entry, looked up): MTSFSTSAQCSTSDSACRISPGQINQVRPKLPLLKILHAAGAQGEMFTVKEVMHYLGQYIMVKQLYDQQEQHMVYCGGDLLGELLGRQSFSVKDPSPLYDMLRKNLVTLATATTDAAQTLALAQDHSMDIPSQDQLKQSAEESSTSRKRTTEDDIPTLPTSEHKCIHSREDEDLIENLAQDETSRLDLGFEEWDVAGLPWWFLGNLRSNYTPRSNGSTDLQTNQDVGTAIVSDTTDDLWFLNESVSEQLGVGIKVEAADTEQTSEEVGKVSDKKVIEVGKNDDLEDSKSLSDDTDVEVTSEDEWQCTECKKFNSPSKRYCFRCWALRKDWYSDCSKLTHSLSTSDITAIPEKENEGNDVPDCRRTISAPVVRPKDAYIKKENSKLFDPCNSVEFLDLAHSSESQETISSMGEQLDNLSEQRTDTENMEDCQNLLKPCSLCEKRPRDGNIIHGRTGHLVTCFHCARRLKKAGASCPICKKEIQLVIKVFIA
# Target sequence (Q00987 whole entry, looked up): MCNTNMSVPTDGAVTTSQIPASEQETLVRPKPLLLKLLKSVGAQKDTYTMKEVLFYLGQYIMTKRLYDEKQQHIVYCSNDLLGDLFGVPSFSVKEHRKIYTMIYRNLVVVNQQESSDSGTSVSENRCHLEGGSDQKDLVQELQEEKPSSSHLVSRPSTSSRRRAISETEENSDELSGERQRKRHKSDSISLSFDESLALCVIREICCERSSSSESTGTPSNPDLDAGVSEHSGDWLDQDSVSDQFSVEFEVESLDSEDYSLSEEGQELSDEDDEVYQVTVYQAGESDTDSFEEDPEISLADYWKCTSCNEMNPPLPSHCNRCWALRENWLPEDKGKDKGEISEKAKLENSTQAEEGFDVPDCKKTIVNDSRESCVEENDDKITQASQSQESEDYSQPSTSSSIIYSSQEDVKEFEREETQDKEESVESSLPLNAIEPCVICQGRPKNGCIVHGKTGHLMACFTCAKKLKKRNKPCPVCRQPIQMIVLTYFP
# T cruzi inh – T. cruzi replication inhibition; actives 1.4% (n = 300,000); T. cruzi beta-gal in NIH3T3, luminescence, 90 h; AID 1885; inhibition, % (concentration not given with the values);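 active = mean inhibition across valid replicates above about 55%, limit read from the data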;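 also: signal also drops with host cell toxicity which is not excluded here; 0% = plate median of DMSO wells and 100% = zero luminescence signal; higher percent means less beta-gal luminescence so fewer parasites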
#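 Assay system: NIH/3T3 fibroblasts plus reporter T. cruzi. Amount: NIH/3T3 cells, 5,000 per well. Buffer or medium: DMEM, 2% fetal bovine serum. Doses: compound pinned at 50 nL/well, DMSO. Schedule: ≥90 h infection period, 3 h prior cell attachment. Signal: luminescent β-galactosidase signal after 60 min lysis. Read-out: parasite load inhibition, %.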
# aSyn 5UTR inh – MLPCN primary screen, SNCA 5' untranslated region; alpha-synuclein 5'UTR reporter, inhibitor activity; actives 0.82% (n = 300,000); inhibition, % (tested at 7.5 µM); in the data active = inhibition above about 60%;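 also: H4 neuroglioblastoma cells stably carrying SNCA 5'UTR luciferase fusion; 0% = DMSO wells and 100% = positive control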
# Mdm2 MdmX conf – confirmation of human Mdm2/MdmX interaction inhibitors; shares compounds with Mdm2 MdmX PPI; Mdm2-MdmX binding, luminescent assay; inhibition, % at 8 µM; actives 55% (n = 10,000); AID 489028; in the data active = inhibition above about 40%
# FLuc counter – counter-screen for Mdm2/MdmX inhibitors: full-length luciferase. shares compounds with Mdm2 MdmX PPI. SaOS-2 full-length luciferase counterscreen, luminescence. inhibition, % at 8 µM. actives 77% (n = 6,200). AID 504607;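 active = mean inhibition at 8 µM reaching about 37%, which flags the compound as non-specific, limit read from the data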;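 also: p53-null SaOS-2 cells with luciferase driven by a doxycycline-inducible promoter; compound on cells about two nights before reading with doxycycline added after day one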
# * marks the source's active call; other numbers are inactive results; ? = inconclusive; . = no result shown; ! = a repeat was not active.
SMILES,SKKanGAS inh,CSC inhib,Mdm2 MdmX PPI,T cruzi inh,aSyn 5UTR inh,Mdm2 MdmX conf,others
CCN1/C(=C/C=C/c2oc3ccc(-c4ccccc4)cc3[n+]2CC)Oc2ccc(-c3ccccc3)cc21,93*,116*,97*,90*,140*,92*,FLuc counter=1
O=S1(=O)Nc2c(ccc3cccnc23)-c2ccccc21,112*,96*,100*,72*,6,97*,FLuc counter=54*
CCOC(=O)c1ccc(NC(=O)Cn2ncc(Cl)c(Cl)c2=O)cc1,2,90*,89*,56*,-2,100*,FLuc counter=51*
CCC1CCc2c(c3ccccc3[nH]c2=O)O1 (stereo unspecified),0,.,20,8,0,.,
Cc1ccccc1NC(=O)Cc1nc(COC(=O)c2ccc(O)cc2O)cs1,1,8,-5,0,9,.,
Cc1ccc(-c2ccc(CCC(=O)O)n2NC(=O)c2ccc([N+](=O)[O-])cc2)cc1,-12,-3,11,-4,-24,.,
CC(=O)Nc1ccc(OS(=O)(=O)c2ccc(Cl)cc2)cc1,-11,.,16,-1,-43,.,
CCCn1nc(C(=O)Nc2ccc(N3CCOCC3)cc2)c2ccccc2c1=O,.,-5,51*,.,.,10,
COc1ccccc1C(=O)NC(=S)Nc1ccc(NC(=O)c2ccco2)cc1,?,8,5,6,-18,.,
CNCCCC12CCC(c3ccccc31)c1ccccc12,1,-8,59*!,22,-22,33,
COCCn1c(SCc2ccc(F)cc2)nc2ccccc2c1=O,40,9,14,34,3,.,
CCN(CC)S(=O)(=O)c1ccc(C(=O)Nc2nnc(-c3ccco3)o2)cc1,8,2,34,-17,5,.,
CC1=NN(c2ccccc2)C(=O)/C1=C/c1ccc(Cl)cc1,-1,-1,8,6,9,.,
Cc1noc(C)c1CSc1nc2ccccc2c(=O)n1-c1ccccc1,10,6,67*,34,1,63*,FLuc counter=67*
O=C(CCl)N=c1sccn1Cc1ccccc1Cl,7,21,99*,61*,-11,99*,FLuc counter=51*
CCc1nc(N)nc(N)c1-c1ccc(Cl)cc1,70*,.,51*,21,85*,17,
Cc1ccc(S(=O)(=O)N2CCN(S(=O)(=O)N(C)C)CC2)c(C)c1,2,0,4,6,13,.,
CN(C)CCCN(C(=O)CCc1ccccc1)c1nc2ccc(Br)cc2s1,9,49,58*,49,-10,37,FLuc counter=52*
Cc1ccc(S(=O)(=O)Nc2ccc3c(c2)CC(=O)N([C@H](C)CO)C[C@@H](C)[C@H](CN(C)Cc2ccc(-c4ccccc4)cc2)O3)cc1,.,109*,82*,.,.,39,FLuc counter=63*
C/C(=N\NC(=O)c1cccc2ccccc12)c1cccs1,?,5,2,-10,-56,.,
COc1ccc(-c2nn(C)c(=O)c3ccccc23)cc1NC(=O)Cn1nc(C)c2ccccc2c1=O,8,-9,57*,74*,40,22,
CCCCN(CCCC)S(=O)(=O)c1ccc(OC)c2ncccc12,0,0,9,14,7,.,
CC(=O)c1c(C)[nH]c(C(=O)NC2CCSc3ccccc32)c1C (stereo unspecified),7,-14,56*,-3,-33,33,
Cc1ccc2c(SCC(=O)NCc3ccco3)nc(-c3ccc(F)cc3)nc2c1,-17,1,82*,-5,-41,-6,
CCOC(=O)C(=CNc1ccc(OC)cc1[N+](=O)[O-])C(=O)OCC,-1,-6,23,10,-15,.,
N/C(=N\OC(=O)c1cc(Cl)ccc1Cl)c1ccccn1,-2,0,-96,-6,-122,.,
COc1ccc(C(=O)Nc2ccc(N3CCN(C(=O)c4cccs4)CC3)cc2)cc1Br,17,16,27,24,-15,.,

# High-throughput results as filed in PubChem.
